For assay [1], the target named is T1, 5-hydroxytryptamine receptor 6 (Homo sapiens, UniProt P50406). As to the kind of experiment: Partial agonist activity at recombinant human 5-HT6 receptor expressed in HEK293 cells assessed as induction of intracellular cAMP production after 30 mins. The class given is functional, cell-based.
In assay [2] the target is T1, 5-hydroxytryptamine receptor 6. Description: Antagonist activity at recombinant human 5-HT6 receptor expressed in HEK293 cells assessed as 5-HT-induced intracellular cAMP production after 30 mins. Format: functional, cell-based. In short, it runs like this: (§1)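 Human 5-HT6R in HEK cells under a tetracycline-inducible T-REx promoter, induced with 1 µg/mL tetracycline the day before. Cells in HBSS/5 mM HEPES pH 7.4, 0.05% BSA and IBMX, about 4000 per well. IC50 from 4-parameter fit, in duplicate. Ki by Cheng-Prusoff using 5-HT EC50 measured alongside.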

Assay [3] has the same target. Description: Antagonist activity at 5-HT6 receptor (unknown origin). In short, it runs like this:
as §1

Assay [4] has the same target. Description: Displacement of [3H]-lysergic acid diethylamide from human 5-HT6 receptor expressed in HEK293 cell membranes after 3.5 hrs.

T1 sequence (P50406 whole entry): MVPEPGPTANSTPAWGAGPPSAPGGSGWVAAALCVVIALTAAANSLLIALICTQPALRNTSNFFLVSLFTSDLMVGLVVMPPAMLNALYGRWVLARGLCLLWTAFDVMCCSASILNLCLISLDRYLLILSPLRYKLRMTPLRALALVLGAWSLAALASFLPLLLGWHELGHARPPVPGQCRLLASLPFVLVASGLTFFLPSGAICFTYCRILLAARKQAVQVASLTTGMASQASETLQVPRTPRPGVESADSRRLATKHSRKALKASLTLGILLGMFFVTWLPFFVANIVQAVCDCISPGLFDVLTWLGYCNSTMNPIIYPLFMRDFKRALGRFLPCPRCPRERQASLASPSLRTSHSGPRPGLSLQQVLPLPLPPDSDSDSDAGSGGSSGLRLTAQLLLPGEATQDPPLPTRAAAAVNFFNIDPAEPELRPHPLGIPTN

With `CN(C)c1cc(N2CCNCC2)ccc1S(=O)(=O)c1ccccc1`, the Activity in assay [1] came out at 17%. For the same compound, the Ki in assay [2] was determined as 30.1 nM. The compound `CCNc1cc(N2CCNCC2)ccc1S(=O)(=O)c1ccccc1` came in with an IC50 in assay [3] of 2.7 nM. This counts as single-digit nanomolar. For `Nc1ccc(S(=O)(=O)c2ccc(N)c(N)c2)cc1`, in assay [2], the Ki is 564 nM. On the same count and under the same terms, then `Nc1ccc(S(=O)(=O)c2ccc(N)cc2)cc1` [DAPSONE], with 183 nM; and `O=S(=O)(c1ccccc1)c1ccccc1` [(PHENYLSULFONYL)BENZENE], with 1600 nM; and `CNc1cc(-c2ccccc2)ccc1S(=O)(=O)c1ccccc1`, with 153 nM.

`CNc1cc(-c2cccnc2)ccc1S(=O)(=O)c1ccccc1`: in assay [2], the Ki turned out to be 48.3 nM. Same read-out and setting: the same measure for `CC(=O)Nc1cc(N2CCNCC2)ccc1S(=O)(=O)c1ccccc1`: 8.3 nM. Take `COc1ccccc1S(=O)(=O)c1ccccc1`: in assay [2], the Ki stood at 866 nM. The same measure, in the same setting: the same measure for `O=S(=O)(c1ccccc1)c1ccc(N2CCNCC2)cc1`: 10.8 nM; for `CNc1ccccc1S(=O)(=O)c1ccccc1`: 24.3 nM. Consider `Nc1ccccc1S(=O)(=O)c1ccccc1`, for which the inhibition constant (Ki) in assay [2] stood at 491 nM. Take `CN(C)c1ccccc1S(=O)(=O)c1ccccc1`: the inhibition constant Ki in assay [2] stood at 2040 nM.

Consider `Nc1cc(N2CCNCC2)ccc1S(=O)(=O)c1ccccc1`, for which the inhibition constant (Ki) in assay [2] worked out at 1.65 nM.

In turn, `Cc1cc(N2CCNCC2)c2c(c1)N(S(=O)(=O)c1ccccc1Cl)CCO2` returned an inhibition constant (Ki) in assay [4] of 0.2 nM.

The record behind these values is ChEMBL document CHEMBL2413055, “Synthesis of substituted diphenyl sulfones and their structure-activity relationship with the antagonism of 5-НТ6 receptors” (Bioorg Med Chem, 2013).
